Published values gathered from unrelated publications.
Each line is one published result; the experiments were not run side by side.
Target: Beta-1 adrenergic receptor (ADRB1, Homo sapiens, UniProt P08588)
Concentration: 10 µM

O=C(c1ccc(F)cc1)N(Cc1ccccc1)C1CCCCC1  inhibition (cell-free assay): 4%
CCCNc1nc2ccccc2n1Cc1ccc(Cl)cc1  inhibition (ligand displacement): 19.5%
Ic1cccc2cnccc12  inhibition (ligand displacement, radioligand): 2%
Oc1cccc(Nc2nc(-c3ccc(F)cc3F)cs2)c1  inhibition (cell-free assay): -36.5%
N#Cc1cc(Cn2c(N3CCCC3)nc3ccccc32)ccc1F  inhibition (ligand displacement): -9.19%
O=C(Nc1ccc(S(=O)(=O)N2CCC(Cl)CC2)cc1)c1ccc([N+](=O)[O-])o1  inhibition (ligand displacement, radioligand): 1%
C[C@H](c1ccc(F)cc1)N(Cc1ccc(Cl)c(C(=O)O)c1)C(=O)c1cnc2ccccc2c1  inhibition (cell-free assay): -0.35%
O=C1N=C(N2CCCCN2)S/C1=C\c1ccc(F)cc1O  inhibition (ligand displacement, radioligand): < 10%
NS(=O)(=O)c1cc(NC(=O)C2(c3ccccc3Cl)CC2)ccc1Oc1cccc(Cl)c1  inhibition (cell-free assay): -3.09%
CCN(CC)c1ccc(C2Nc3ccc(C(=O)c4ccccc4)cc3NC3=C2C(=O)CC(C)(C)C3)cc1 (centres unmarked)  inhibition (ligand displacement, radioligand): -1%
CCN(Cc1ccccc1C(F)(F)F)C(=O)C1CCN(S(=O)(=O)c2ccc3[nH]ncc3c2)CC1  inhibition (ligand displacement, radioligand): 3%
